Like-named read-outs stand apart in the source and are kept apart here.
Key:
[1] = system: ALL-17 ALL B-precursor xenograft; experiment: PPTP in vivo xenograft testing, ALL-17; set-up: species or system mice
[2] = system: Rh18 EMB rhabdomyosarcoma xenograft; experiment: PPTP in vivo xenograft testing, Rh18; set-up: species or system mice
MOLT-4 cell line = experiment: DIMSCAN in vitro cytotoxicity testing, MOLT-4; type: cell-based
In short: (§1)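 Test compound incubated with cells of a 24-line pediatric cancer panel for 96 h at 0.1 nM to 1 μM, then assessed by DIMSCAN. Relative IC50 (rIC50) derived per line. Panel comparison value is the panel rIC50 divided by the rIC50 of each cell line.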

CHLA-136 cell line = experiment: DIMSCAN in vitro cytotoxicity testing, CHLA-136; type: cell-based
In short: as §1

[3] = system: PPTP in vitro cell line panel; experiment: DIMSCAN in vitro cytotoxicity testing, panel summary; type: cell-based
SK-NEP-1 Ewing xenograft = experiment: PPTP in vivo xenograft testing, SK-NEP-1; set-up: species or system mice
[4] = system: ALL-7 ALL B-precursor xenograft; experiment: PPTP in vivo xenograft testing, ALL-7; set-up: species or system mice
CHLA-258 cell line = experiment: DIMSCAN in vitro cytotoxicity testing, CHLA-258; type: cell-based
In short: as §1

[5] = 1.5 mg/kg IP Q4Dx3 repeated at Day 21
[6] = 1 mg/kg IP Q4Dx3 repeated at Day 21

C=C1C[C@@H]2CC[C@@]34C[C@H]5O[C@H]6[C@@H](O3)[C@H]3O[C@H](CC[C@@H]3O[C@H]6[C@H]5O4)CC(=O)C[C@@H]3[C@@H](OC)[C@@H](C[C@H](O)CN)O[C@H]3C[C@H]3O[C@@H](CC[C@@H]1O2)C[C@@H](C)C3=C [Eribulin]
EFS activity ([1]; 1.5 mg/kg IP): High (High activity requires: (a) an EFS T/C >2; (b) a significant difference in EFS distributions, and (c) a net reduction in median tumor volume for animals in the treated group at the end of treatment as compared to at treatment initiation) | Response activity ([1]; 1.5 mg/kg IP): High (A high level of activity is indicated by a score of 6 or more) | EFS T/C [1, 5]: >5.3 | Median final RTV (CD45%) ([1]; CD45%, 1.5 mg/kg IP): 0.0% | EFS activity ([2]; 1 mg/kg IP): Int (Intermediate activity = criteria (a) and (b) above, but not having a net reduction in median tumor volume for treated animals at the end of the study) | Response activity ([2]; 1 mg/kg IP): Int (intermediate activity by a score of ≥2 but <6) | T/C volume activity ([2]; 1 mg/kg IP): Low (Low activity = T/C >0.45) | EFS T/C [2, 6]: >3.2 | Median final RTV (CD45%) [2, 6]: 1.8 | Tumor volume T/C ([2]; 1 mg/kg IP, Day 21 or earlier): 0.76 | IC50 (MOLT-4 cell line; Homo sapiens, MOLT-4, 96 h, read-out: rIC50): < 0.1 nM | Panel rIC50/Line rIC50 (MOLT-4 cell line; MOLT-4): >2.74 | Relative in/out% (MOLT-4 cell line; MOLT-4): −99% | Ymin % (observed) (MOLT-4 cell line; MOLT-4): 0.05% | IC50 (CHLA-136 cell line; 96 h, read-out: rIC50): 2.37 nM | Panel rIC50/Line rIC50 (CHLA-136 cell line; CHLA-136): 0.11 | Relative in/out% (CHLA-136 cell line; CHLA-136): −65% | Ymin % (observed) (CHLA-136 cell line; CHLA-136): 9.96% | Panel rIC50/Line rIC50, maximum ([3]; maximum of PPTP cell lines): >2.74 | Relative in/out%, maximum ([3]; maximum of PPTP cell lines): −18% | Ymin % (observed), maximum ([3]; maximum of PPTP cell lines): 20.92% | Panel rIC50/Line rIC50, median ([3]; median of PPTP cell lines): 1.20 | Relative in/out%, median ([3]; median of PPTP cell lines): −89% | Ymin % (observed), median ([3]; median of PPTP cell lines): 1.79% | Panel rIC50/Line rIC50, minimum ([3]; minimum of PPTP cell lines): 0.02 | Relative in/out%, minimum ([3]; minimum of PPTP cell lines): −100% | Ymin % (observed), minimum ([3]; minimum of PPTP cell lines): 0.00% | IC50 ([3]; read-out: rIC50, maximum, maximum of PPTP cell lines): 14.8 nM | IC50 ([3]; read-out: rIC50, median, median of PPTP cell lines): 0.27 nM | IC50 ([3]; read-out: rIC50, minimum, minimum of PPTP cell lines): < 0.1 nM | IC50 ([3]; read-out: rIC50, most sensitive cell lines, lymphoid origin (three ALL, one ALCL, one NHL)): < 0.1 nM | IC50 ([3]; read-out: rIC50, other (non-neuroblastoma) PPTP cell lines): 0.14 nM | IC50 ([3]; read-out: relative IC50 (rIC50), range, range over the PPTP cell lines): 0.1 to 14.8 nM | EFS activity (SK-NEP-1 Ewing xenograft; 1 mg/kg IP): High (High activity requires: (a) an EFS T/C >2; (b) a significant difference in EFS distributions, and (c) a net reduction in median tumor volume for animals in the treated group at the end of treatment as compared to at treatment initiation) | Response activity (SK-NEP-1 Ewing xenograft; 1 mg/kg IP): High (A high level of activity is indicated by a score of 6 or more) | T/C volume activity (SK-NEP-1 Ewing xenograft; 1 mg/kg IP): High (High activity = T/C ≤0.15) | EFS T/C (SK-NEP-1 Ewing xenograft; [6]): >4.3 | Median final RTV (CD45%) (SK-NEP-1 Ewing xenograft; [6]): 0.0 | Tumor volume T/C (SK-NEP-1 Ewing xenograft; 1 mg/kg IP, Day 21 or earlier): 0.00 | EFS activity ([4]; 1.5 mg/kg IP): Int (Intermediate activity = criteria (a) and (b) above, but not having a net reduction in median tumor volume for treated animals at the end of the study) | Response activity ([4]; 1.5 mg/kg IP): High (A high level of activity is indicated by a score of 6 or more) | EFS T/C [4, 5]: >4.4 | Median final RTV (CD45%) ([4]; CD45%, 1.5 mg/kg IP): 3.0% | IC50 (CHLA-258 cell line; 96 h, read-out: rIC50): 0.5 nM | Panel rIC50/Line rIC50 (CHLA-258 cell line; CHLA-258): 0.54 | Relative in/out% (CHLA-258 cell line; CHLA-258): −84% | Ymin % (observed) (CHLA-258 cell line; CHLA-258): 6.29%

— article PMC4263960 (Pediatric blood & cancer, 2013)
